# From ChEMBL document CHEMBL1158481, “Adenine-based acyclic nucleotides as novel P2X3 receptor ligands” (J Med Chem, 2009)
# The source made the active and inactive calls. The calls are words filed in the database; no cut-off is given here.
# What was measured:
# Conditions in all cases: HEK293
# [1] = target: T1, P2X purinoceptor 3 (Rattus norvegicus) (UniProt P49654); test: Activity at rat P2X3 receptor expressed in HEK cells assessed as induction of inward current at 100 uM by patch clamp method; type: cell-based
# T1 sequence (whole entry): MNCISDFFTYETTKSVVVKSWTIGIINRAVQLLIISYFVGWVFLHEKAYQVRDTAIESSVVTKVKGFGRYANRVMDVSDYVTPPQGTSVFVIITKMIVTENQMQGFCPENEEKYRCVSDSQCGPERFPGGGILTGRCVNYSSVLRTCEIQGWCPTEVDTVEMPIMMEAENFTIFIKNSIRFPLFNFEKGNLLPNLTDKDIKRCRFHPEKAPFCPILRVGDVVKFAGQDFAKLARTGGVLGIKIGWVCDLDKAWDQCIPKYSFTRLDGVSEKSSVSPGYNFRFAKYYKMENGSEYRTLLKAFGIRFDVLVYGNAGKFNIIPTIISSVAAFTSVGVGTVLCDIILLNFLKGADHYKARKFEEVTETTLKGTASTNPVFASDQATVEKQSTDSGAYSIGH
# Summary of the method: (§1)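 HEK 293T cells transiently transfected with rat P2X3 (calcium phosphate), recorded 48 h post-transfection by whole-cell patch clamp at -60 mV in HEPES-buffered saline pH 7.4, CsCl pipette. Compound applied at 100 μM by rapid superfusion; inward current compared with averaged control current from ≥3 applications of α,β-meATP 100 μM for 2 s, 5 min apart.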
# [2] = target: T1, P2X purinoceptor 3 (Rattus norvegicus); test: Agonist activity at rat P2X3 receptor expressed in HEK cells assessed as induction of inward current at 100 uM by patch clamp method relative to alpha, beta-meATP; type: functional, cell-based; summary of the method: as §1
# [3] = target: T1, P2X purinoceptor 3 (Rattus norvegicus); test: Activity at rat P2X3 receptor expressed in HEK cells assessed inhibition of alpha, beta-meATP induced response by patch clamp method; type: cell-based
# Summary of the method: (§2)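 Rat P2X3 subunit plasmid transfected (calcium phosphate) into HEK 293T cells, used 48 h later. Whole-cell clamp at -60 mV, fast superfusion; acyclic nucleotide (100 μM) preapplied 20 s, then α,β-meATP 100 μM for 2 s. Peak inward current expressed as % of control α,β-meATP response; n=7 cells, mean ± SEM, paired t or Mann-Whitney test.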
# [4] = target: T1, P2X purinoceptor 3 (Rattus norvegicus); test: Activity at rat P2X3 receptor expressed in HEK cells assessed as depression of amplitude current subsequent response to alpha, beta-meATP by patch clamp method relative to control; type: cell-based; summary of the method: as §2
# [5] = target: T1, P2X purinoceptor 3 (Rattus norvegicus); test: Antagonist activity at rat P2X3 receptor expressed in HEK cells assessed as inhibition of alpha, beta-meATP-induced inward current at 100 uM by patch clamp method; type: functional, cell-based; set-up: scale not given: the % may be the effect or the level left; summary of the method: as §2
# [6] = target: T1, P2X purinoceptor 3 (Rattus norvegicus); test: Agonist activity at rat P2X3 receptor expressed in HEK cells assessed as induction of alpha, beta-meATP inward current at 100 uM pretreated before alpha, beta-meATP induction by patch clamp method; type: functional, cell-based; summary of the method: as §2
SMILES,Activity [1],Activity [2],further results
Nc1nc(I)nc2c1ncn2CCCCOP(=O)(O)OP(=O)(O)OP(=O)(O)O,Active,60%,Activity [3]: Active
CCCCC#Cc1nc(N)c2ncn(CCCCOP(=O)(O)OP(=O)(O)OP(=O)(O)O)c2n1,Active,38%,Activity [3]: Active
Nc1nc(N)c2ncn(CCCCOP(=O)(O)O)c2n1,inactive,inactive,Activity [5]: 20%
Nc1nc(OCCc2ccccc2)nc2c1ncn2CCCCOP(=O)(O)OP(=O)(O)O,,Active,
Nc1ncnc2c1ncn2CCCCOP(=O)(O)O,,inactive,
Nc1nc(N)c2ncn(CCCCOP(=O)(O)OP(=O)(O)OP(=O)(O)O)c2n1,Active,25%,Activity [6]: 17%
Nc1nc(N)c2ncn(CCCCOP(=O)(O)OP(=O)(O)O)c2n1,Active,Active,
Nc1ncnc2c1ncn2CCCCOP(=O)(O)OP(=O)(O)O,,32%,
Nc1nc(OCCc2ccccc2)nc2c1ncn2CCCCOP(=O)(O)OP(=O)(O)OP(=O)(O)O,,Active,
CCCCC#Cc1nc(N)c2ncn(CCCCOP(=O)(O)O)c2n1,inactive,inactive,Activity [5]: 20%

# The next lines start with results.
Activity [1],Activity [2],SMILES,further results
inactive,inactive,Nc1nc(I)nc2c1ncn2CCCCOP(=O)(O)O,Activity [4]: 80%; Activity [5]: 20%
,inactive,Nc1nc(Cl)nc2c1ncn2CCCCOP(=O)(O)O,Activity [5]: 20%
Active,,"Nc1ncnc2c1ncn2[C@@H]1O[C@H](COP(=O)(O)CP(=O)(O)OP(=O)(O)O)[C@@H](O)[C@H]1O (single isomer, unassigned)",
,30%,Nc1nc(Cl)nc2c1ncn2CCCCOP(=O)(O)OP(=O)(O)OP(=O)(O)O,
,inactive,Nc1nc(OCCc2ccccc2)nc2c1ncn2CCCCOP(=O)(O)O,Activity [5]: 20%
,36%,Nc1ncnc2c1ncn2CCCCOP(=O)(O)OP(=O)(O)OP(=O)(O)O,
,Active,Nc1nc(Cl)nc2c1ncn2CCCCOP(=O)(O)OP(=O)(O)O,
